Screening data: PubChem BioAssay, The Scripps Research Institute Molecular Screening Center
GalR3 antagonist – antagonists of human GalR3 | O60755 | inhibition, % at 3 µM | 360,000 tested, 0.44% active | HEK293 GalR3-CNG cAMP membrane potential fluorescence; galR3 body fused to GalR1 C-terminus;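 active = inhibition above the screen-wide average plus 3 SD, cut at about 13% in these data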;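 also: forskolin and galanin both at EC90 stimulate the cells; cAMP rise reported by CNG channel membrane potential dye signal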
Target sequence (O60755 1-299 limits assumed): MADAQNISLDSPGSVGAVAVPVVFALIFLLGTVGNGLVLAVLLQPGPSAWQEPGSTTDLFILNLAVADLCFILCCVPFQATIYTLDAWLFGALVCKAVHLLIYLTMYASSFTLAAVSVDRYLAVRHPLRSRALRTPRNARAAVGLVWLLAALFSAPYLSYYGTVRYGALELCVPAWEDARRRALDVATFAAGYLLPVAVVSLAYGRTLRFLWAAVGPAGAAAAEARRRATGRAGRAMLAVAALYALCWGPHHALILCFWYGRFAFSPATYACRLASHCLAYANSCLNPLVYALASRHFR
SMARCA2 act – increases SMARCA2 function in MMTV reporter cells; MG213 cells, MMTV-luciferase reporter, dexamethasone, overnight; activation, % at 9.1 µM; 370,000 tested, 1% active; AID 652017; in the data active = activation above about 7.8%
NR2E3 ag-1 – activates human NR2E3 receptor | Q9Y5X4 | CHO-S Gal4-NCOR/VP16-NR2E3 two-hybrid, luciferase | inhibition of corepressor binding, % at 3.98 µM | 360,000 tested, 0.35% active | AID 602229;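 active = inhibition above the mean of all tested compounds plus 3 SD, cut at about 70% in these data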;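 also: higher means lower luciferase signal from less NR2E3 corepressor binding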
NR2E3 ag-2 – activates human photoreceptor nuclear receptor NR2E3 | Q9Y5X4 | inhibition of corepressor binding, % at 4.78 µM | 320,000 tested, 0.12% active | GST-NR2E3/biotin-RetCOR TR-FRET, 1536-well;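 active = percent inhibition above the cutoff of mean plus 3 SD of all tested compounds, set per screening campaign, cut at about 20% in these data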
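System: GST-tagged NR2E3 plus biotinylated RetCOR corepressor; Amount: 1.35 nM GST-tagged NR2E3 final; Dosing: single nominal compound dose of 4.8 µM; Schedule: 5 h incubation at 4 °C; Technique: TR-FRET with europium anti-GST and streptavidin-D2, 340 nm excitation; Controls: biotin wells as high control, 0.6% DMSO wells as low control.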
NR2F2 inh – blocks human COUP-TFII nuclear receptor; P24468; HEK293T NGFI-A luciferase reporter, luminescence; inhibition, % at 8.6 µM; 370,000 tested, 0.7% active; AID 686940;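 active = inhibition above a per-plate cutoff, mean inhibition of test wells between control levels plus 3 SD, cut at about 38% in these data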;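 also: cells cotransfected with COUP-TFII expression vector driving the NGFI-A reporter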
SMARCA2 conf – confirmation of SMARCA2 (BRM) function activators. shares compounds with SMARCA2 act. MG213 cells, MMTV-luciferase with dexamethasone, luminescence, overnight; MG213 cells expressing E1A, Rb sequestered; DMSO wells 0%, reference activator 100%. activation, % at 9.1 µM. 3,500 tested, 30% active. AID 652260;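 active = activation above its plate's cutoff, the mean activation of tested wells plus 3 SD, cut at about 7.9% in these data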
VP16 Luc act – counter-screen for SMARCA2 activators: GAL4-VP16 luciferase reporter activation; shares compounds with SMARCA2 act; AID 686939; 3,500 tested, 41% active; HEK293 GAL4-VP16 pG5luc reporter, luciferase luminescence; scaled: DMSO wells 0%, SAHA wells 100%; activation, % at 9.1 µM;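 active = activation above the solvent-only control well mean plus 3 SD, averaged across control plates, cut at about 5.2% in these data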
Large screens that a line does not name were inactive (follow-up assays come after a bar, where shown). Hits are enriched below; roughly 2.2% of the tested compounds scored in any of these assays.

COc1ccccc1NS(=O)(=O)c1ccc2oc(SC)nc2c1	none
COc1cccc(C(=O)Nc2cc(=O)n(C)c(=O)n2C)c1OC	SMARCA2 act 8.3 | SMARCA2 conf inactive | VP16 Luc act inactive
N/C(=N\OC(=O)c1cccs1)c1ccccc1	SMARCA2 act 18 | SMARCA2 conf 12 | VP16 Luc act 6.8
CCCN(CCC)CCCNC(=S)Nc1ccc2nc(N3CCN(C)CC3)cc(C)c2c1	SMARCA2 act 10.1 | SMARCA2 conf 8.3 | VP16 Luc act inactive
O=C1c2cccc3c2C2(O)c4c1cccc4C(=O)c1cccc(c12)C3=O	SMARCA2 act 8.1 (no result: NR2E3 ag-2) | SMARCA2 conf inactive | VP16 Luc act inactive
O=C(Nc1nc(-c2ccccn2)cs1)c1ccco1	none
COc1ccc(OC)c(S(=O)(=O)N2CCC(C(=O)N3CCN(C4CCCCC4)CC3)CC2)c1	none (no result: GalR3 antagonist, NR2E3 ag-1, NR2E3 ag-2)
Cc1nn(CCC(=O)NNC(=O)Nc2ccc(F)cc2)c(C)c1[N+](=O)[O-]	none (no result: GalR3 antagonist, NR2E3 ag-1, NR2E3 ag-2)
Cc1cc(NCc2ccccn2)nc2ccccc12	none
Cc1ccc(C(=O)Oc2oc(-c3ccco3)nc2C=Nc2ccc(Cl)cc2)cc1	SMARCA2 act 8.0 | SMARCA2 conf inactive | VP16 Luc act 20
N#C/C(=C\c1cccnc1)c1nc2c(s1)CCCC2	SMARCA2 act 8.5 | SMARCA2 conf inactive | VP16 Luc act 16
O=C1/C(=C/c2cccnc2)SC(=NCc2ccccc2)N1Cc1ccccc1	none
CN(C)c1ccc(NC(=O)Nc2ccc3c(c2)nnn3C)cc1	SMARCA2 act 20 | SMARCA2 conf 11 | VP16 Luc act 6.1
CCN(CC)CCNc1nc(SC)nc2sc3c(c12)CCN(C)C3	SMARCA2 act 9.2 | SMARCA2 conf inactive | VP16 Luc act inactive
O=C(NNC(=S)NC(=O)c1ccccc1[N+](=O)[O-])c1ccccc1[N+](=O)[O-]	none
CC(C)CN1C(=O)[C@@]2(CC(=O)N(C)C2c2ccccc2)c2cc(-n3cc(CN(C)C)nn3)ccc21 (stereo partly drawn)	none (no result: GalR3 antagonist, NR2E3 ag-1, NR2E3 ag-2)
Cc1cc(C)cc(NC(=O)c2ccc(CN3CCc4ccccc4C3)cc2)c1	none
COc1ccc2oc(-c3ccncc3)cc(=O)c2c1	SMARCA2 act 8.7 (no result: NR2E3 ag-2) | SMARCA2 conf 13 | VP16 Luc act 6.5
COC(=O)[C@]12CCCCC=C1N(Cc1ccc(OC)cc1)C(=O)[C@@H]2CC(=O)NCc1ccc(C)o1	none (no result: GalR3 antagonist, NR2E3 ag-1, NR2E3 ag-2)
Cc1ccc(C(=O)N(C)Cc2nc3ccccc3c(=O)[nH]2)cc1NC(=O)c1ccco1	SMARCA2 act 8.1 (no result: NR2E3 ag-2) | SMARCA2 conf inactive | VP16 Luc act inactive
CC(C)Oc1ccc(CNC(=S)N/N=C/c2ccc([N+](=O)[O-])cc2)cc1	SMARCA2 act 10 | SMARCA2 conf inactive | VP16 Luc act inactive
O=C(N/N=C\c1cccc(Cl)c1)c1n[nH]c2c1CCCC2	none
COc1ccc(CNC(=O)C(C)Sc2nc3ccccc3c(=O)n2CCCN2CCOCC2)cc1 (stereo not drawn)	SMARCA2 act 11.0 | SMARCA2 conf inactive | VP16 Luc act inactive
COc1cccc(N2CCN(CC(=O)N(C)Cc3ccccc3Cl)CC2)c1	none (no result: GalR3 antagonist, NR2E3 ag-1, NR2E3 ag-2)
Cn1sc2ccccc2c1=O	SMARCA2 act 13 (no result: NR2E3 ag-2) | SMARCA2 conf 16 | VP16 Luc act inactive
COc1ccc(C(=O)C2(C(=O)Nc3cc(C)cc(C)c3)CC(c3ccccc3C(F)(F)F)=NO2)cc1 (stereo not drawn)	none (no result: GalR3 antagonist, NR2E3 ag-1, NR2E3 ag-2)
Cc1occc1C(=O)N/N=C/c1cccs1	none
COc1ccc(C(=O)N/N=C/C(Br)=C/c2ccccc2)cc1	none
CCn1c(SCC(=O)Nc2ccc(C(C)C)cc2)nnc1-c1ccc(C(C)(C)C)cc1	none (no result: GalR3 antagonist, NR2E3 ag-1, NR2E3 ag-2)
CSc1nc(NCCCN(C)C)c2c3c(sc2n1)CN(C)CC3	none (no result: NR2E3 ag-1, NR2E3 ag-2)
COc1ccc(-c2nc(-c3ccc(O)cc3O)cs2)cc1OC	SMARCA2 act 8.8 (no result: NR2E3 ag-2) | SMARCA2 conf 18 | VP16 Luc act 12
CN(C)c1ccc(/C=C/C(=O)c2ccccc2)cc1[N+](=O)[O-]	SMARCA2 act 9.3 | SMARCA2 conf inactive | VP16 Luc act inactive
CCCSc1nnc(NC(=O)Nc2ccc(C)cc2)s1	SMARCA2 act 8.0 | SMARCA2 conf inactive | VP16 Luc act inactive
O=C(Nc1ccc(N2CCCCCC2)cc1)c1ccccc1Cl	SMARCA2 act 8.0 | SMARCA2 conf inactive | VP16 Luc act 8.0
CS(=O)(=O)N1CCC[C@]2(CC[C@@H](CCC#N)O2)C1	none (no result: GalR3 antagonist, NR2E3 ag-1, NR2E3 ag-2)
